The text below walks through data of ChEMBL document CHEMBL2163342, “[18F](R)-5-chloro-1-(1-cyclopropyl-2-methoxyethyl)-3-(4-(2-fluoroethoxy)-2,5-dimethyl phenylamino)pyrazin-2(1H)-one: introduction of N3-phenylpyrazinones as potential CRF-R1 PET imaging agents” (Bioorg Med Chem Lett, 2012).

One may read the IC50 as the concentration that inhibits the measured activity by half. A low value points to higher potency. For orientation: logD means the decadic logarithm of the distribution of all forms, ionised or not, between an organic phase and buffer at a given pH. A lower logD goes with a more hydrophilic compound. One may read the Ki as a dissociation constant, usually derived from enzyme kinetics or from competition with a known ligand. Low readings indicate a stronger hold on the target, high ones a looser hold on the target. The term fraction unbound denotes free concentration divided by total concentration. A high value points to weak binding.

Data set [1] has as its target T1, Corticotropin-releasing factor receptor 1 (Rattus norvegicus, UniProt P35353).
T1 sequence (P35353 whole entry): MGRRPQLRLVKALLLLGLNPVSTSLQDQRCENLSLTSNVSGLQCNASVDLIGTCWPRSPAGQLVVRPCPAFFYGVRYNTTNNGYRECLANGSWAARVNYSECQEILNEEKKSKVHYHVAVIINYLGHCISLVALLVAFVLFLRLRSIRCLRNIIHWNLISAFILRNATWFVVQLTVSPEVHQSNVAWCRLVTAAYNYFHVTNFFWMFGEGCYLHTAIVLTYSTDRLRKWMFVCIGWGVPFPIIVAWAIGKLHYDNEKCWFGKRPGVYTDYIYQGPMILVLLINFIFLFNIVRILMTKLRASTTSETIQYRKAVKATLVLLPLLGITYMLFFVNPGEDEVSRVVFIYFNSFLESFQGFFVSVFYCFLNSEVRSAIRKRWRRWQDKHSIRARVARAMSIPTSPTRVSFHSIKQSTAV
The experiment in a line: Displacement of [125I]-o-CRF from CRFR1 in rat frontal cortex after 2 hrs by gamma counter. In kind it is tissue-based. In outline:
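Rat frontal cortex homogenate (25 µg/well), prepared in 50 mM HEPES pH 7.0, 10 mM MgCl2, 2 mM EGTA, protease inhibitors, 0.005% Triton X-100, bacitracin, 0.1% ovalbumin. Incubated with 150 pM [125I]-o-CRF and compounds for 2 h at 21 °C. Separated by rapid filtration on PEI-pretreated glass fiber filters, washed with ice-cold PBS/0.01% Triton X-100. Specific binding inhibition gives Ki.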

The nature of data set [2]: Octanol-phosphate buffer partition coefficient, log D of the compound at pH 7.4 by shake flask method. The data set is classed as physicochemical. In outline:
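Shake-flask method. Octanol and 25 mM phosphate buffer (pH ~7.4) mixed and allowed to saturate overnight. Compound (1.0 mg in 1 mL octanol) added to 50 mL octanol-saturated buffer, shaken intensely 30–40 min, then layers left to separate. Each layer analysed twice by HPLC.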

Data set [3] relates to Liver microsomes. The experiment in a line: Drug metabolism in human liver microsomes assessed as compound depletion per mg of protein at 3 uM. In kind it is ADME, Microsome. In outline:
(§1)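 Liver microsomes (1 mg/ml protein) incubated with 3 µM compound and 1.3 mM NADPH at 37 °C in 100 mM sodium phosphate buffer, pH 7.4. Final solvent 0.015% DMSO, 0.985% acetonitrile. Stopped at 0 and 10 min, compound measured by LC/MS/MS. Reported as depletion rate, pmol/min/mg protein.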
A general note: Liver microsomes are vesicles of endoplasmic reticulum, rich in cytochrome P450 enzymes.

Data set [4] relates to Liver microsomes. The experiment in a line: Drug metabolism in rat liver microsomes assessed as compound depletion per mg of protein at 3 uM. In kind it is ADME, Microsome. In outline:
as §1

Data set [5] addresses T2, Corticotropin-releasing factor receptor 1 (Homo sapiens, UniProt P34998).
T2 sequence (P34998 whole entry): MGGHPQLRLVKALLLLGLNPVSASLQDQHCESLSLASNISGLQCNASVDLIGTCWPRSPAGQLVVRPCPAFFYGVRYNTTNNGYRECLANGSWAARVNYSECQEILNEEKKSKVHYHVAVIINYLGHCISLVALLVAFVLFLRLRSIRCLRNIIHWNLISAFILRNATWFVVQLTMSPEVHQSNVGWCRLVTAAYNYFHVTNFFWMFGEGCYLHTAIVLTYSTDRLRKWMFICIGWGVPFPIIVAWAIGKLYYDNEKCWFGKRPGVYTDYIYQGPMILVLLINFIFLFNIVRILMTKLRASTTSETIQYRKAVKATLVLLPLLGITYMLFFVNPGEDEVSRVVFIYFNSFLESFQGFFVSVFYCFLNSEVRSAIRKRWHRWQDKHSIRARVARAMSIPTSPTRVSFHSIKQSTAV
Kind of data set: Binding affinity to CRFR1 by autoradiography. In outline: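 In vitro autoradiography on fresh 20 µm sagittal brain sections from adult male Sprague–Dawley rats. Sections preincubated 10 min in 50 mM HEPES, 10 mM MgCl2, EGTA, pH 7.4, then incubated with 1.3 nM [18F] radioligand at 22–24 °C for 40 min. Washed 2 min in ice-cold PBS, pH 7.4.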

Data set [6] is described as follows: Metabolic stability in baboon plasma assessed as compound remaining after 9 and 13 mins. The settings on record: papio anubis, read-out: Stability. In kind it is ADME, cell-free.
For data set [7], the target named is T3, Corticotropin-releasing factor receptor 1 (Rattus norvegicus) (UniProt P35353).
T3 sequence (whole entry): T1 sequence (P35353 whole entry)
The experiment in a line: Binding affinity to CRFR1 in Sprague-Dawley rat neocortex at 1.3 nM after 40 mins by autoradiography. The settings on record: tested as the 18F-labelled form. In outline: (§2)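 Fresh 20 µm-thick sagittal brain sections from adult male Sprague–Dawley rats. Sections were preincubated 10 min in 50 mM HEPES, 10 mM MgCl₂, […], pH 7.4, then incubated 40 min at 22–24 °C with 1.3 nM [¹⁸F]-radioligand (1.3 mCi/mL) in the same buffer. Slides were washed 2 min in ice-cold PBS (pH 7.4) and imaged by in vitro autoradiography.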

Data set [8] addresses T3, Corticotropin-releasing factor receptor 1 (Rattus norvegicus). Kind of data set: Binding affinity to CRFR1 in Sprague-Dawley rat cerebellum at 1.3 nM after 40 mins by autoradiography. The settings on record: tested as the 18F-labelled form. In outline: as §2
The next data set concerns Spleen. The experiment in a line: Drug uptake in rat spleen measured at 15 and 60 mins. The data set is classed as ADME, tissue-based. The settings on record: in vivo, 1 h. In outline:
(§3)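 Whole-body biodistribution of the [18F]-labelled radioligand in rats, formulated in 10% EtOH/saline. Tissues sampled at 15 and 60 min post-dose. Activity expressed as average % injected dose per gram.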

Data set [9] concerns Brain. The experiment in a line: Drug uptake in rat brain up to 10 mins by microPET analysis. The data set is classed as ADME, tissue-based. The settings on record: in vivo. In outline:
(§4)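 In vivo microPET imaging of rat head and neck after dosing with the [18F] radioligand. Brain uptake followed from the first 10 min through 30 min on sagittal images. Skull bone uptake checked for defluorination.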

The subject of data set [10] is Brain. Kind of data set: Drug uptake in rat brain after 10 to 30 mins by microPET analysis. The settings on record: in vivo. In kind it is ADME, tissue-based. In outline:
as §4

Data set [11] is described as follows: Drug uptake in rat tibia measured at 15 and 60 mins. The data set is classed as ADME, tissue-based. The settings on record: in vivo, 1 h. In outline: as §3
In a further data set the test system is Intestine. Kind of data set: Drug uptake in rat small intestine measured at 15 and 60 mins. The data set is classed as ADME, tissue-based. The settings on record: in vivo, 1 h. In outline:
as §3

The test system of a further data set is Muscle tissue. Kind of data set: Drug uptake in rat muscle measured at 15 and 60 mins. The data set is classed as ADME, tissue-based. The settings on record: in vivo, 1 h. In outline:
as §3

The test system of the next data set is Lung. Kind of data set: Drug uptake in rat lung measured at 15 and 60 mins. The data set is classed as ADME, tissue-based. The settings on record: in vivo, 1 h. In outline:
as §3

In a further data set the test system is Liver. The experiment in a line: Drug uptake in rat liver measured at 15 and 60 mins. The data set is classed as ADME, tissue-based. The settings on record: in vivo, 1 h. In outline:
as §3

For another data set, the system named is Heart. Kind of data set: Drug uptake in rat heart measured at 15 and 60 mins. The data set is classed as ADME, tissue-based. The settings on record: in vivo, 1 h. In outline: as §3
Another data set relates to Blood. Kind of data set: Drug uptake in rat blood measured at 15 and 60 mins. The settings on record: 1 h. In kind it is ADME, tissue-based. In outline: as §3
The test system of data set [12] is Brain. Kind of data set: Drug uptake in rat brain measured at 15 and 60 mins. The data set is classed as ADME, tissue-based. The settings on record: in vivo, 1 h. In outline:
as §3

Another data set relates to Kidney. Kind of data set: Drug uptake in rat kidney measured at 15 and 60 mins. The data set is classed as ADME, tissue-based. The settings on record: in vivo, 1 h. In outline: as §3
Data set [13] can be described thus: Unbound fraction in rat plasma after 3 hrs by equilibrium dialysis method. In kind it is ADME, cell-free. In outline:
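Equilibrium dialysis of rat plasma spiked with compound against isotonic phosphate buffer, 3 h at 37 °C. Buffer and plasma concentrations measured by LC/MS/MS. Unbound fraction taken as the buffer/plasma concentration ratio.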
Background: In equilibrium dialysis free small molecules cross a membrane that holds back macromolecules.

`COC[C@@H](C)n1cc(Cl)nc(Nc2cc(C)c(OC)cc2C)c1=O`: the IC50 in data set [1] amounted to 0.88 nM. Besides, the logD in data set [2] amounted to 3.4. The Drug metabolism in the data set on Liver microsomes [3] worked out at 0.06 pmol/min; in the data set with Liver microsomes [4] it was 0.19 pmol/min.

In data set [5], `COCCN(CCO[11CH3])Cc1cc(C)nc2c(-c3ccc(Cl)cc3Cl)c(C)nn12` [[11C]DMP-696] showed a Ki of 1.7 nM. Further, in data set [6], the remaining at 13 min was found to be 50%.

The compound `COCC(COC)n1cc(Br)nc(Nc2cc(C)c(OC)cc2C)c1=O` had an IC50 in data set [1] of 0.68 nM. The logD in [2] is 3.8. For the same compound, the values for the Drug metabolism in the data set on Liver microsomes [3] and in the data set on Liver microsomes [4] were 0.07 pmol/min and 0.14 pmol/min, respectively.

`COC[C@@H](C1CC1)n1cc(Cl)nc(Nc2cc(C)c(OCCF)cc2C)c1=O`: the IC50 in data set [1] was found to be 2.4 nM. The logD in [2] came to 3.7. For the same compound, the Drug metabolism is reported as 0.07 pmol/min in the data set on Liver microsomes [3] and 0.12 pmol/min in the data set on Liver microsomes [4]. Also, the figures for the Activity in data set [7] and in [8] were 18% and 19%, respectively.

In the case of `CCCN(CCC)c1cc(C)nc2c(-c3ccc(N(C)[11CH3])nc3)c(C)nn12`, the inhibitory constant (Ki) in data set [5] was found to be 1.7 nM. For the same compound, the remaining at 13 min in data set [6] came out at 50%.

For the compound `CCC(COC)n1nnc2c(Nc3ccc(O[11CH3])cc3C)nc(C)cc21` (centres undefined), the affinity in data set [5], expressed as Ki, was 1.7 nM.

Take `COC[C@@H](C1CC1)n1cc(Cl)nc(Nc2cc(C)c(OCF)cc2C)c1=O`: the 50% inhibitory concentration (IC50) in data set [1] is 4.1 nM. In [2], this compound displayed a log distribution coefficient (logD) of 3.1.

With `COCC(COC)n1cc(Cl)nc(Nc2c(Cl)cc(OCF)cc2Cl)c1=O`, the IC50 in data set [1] stood at 5.4 nM. Also, the logD in [2] is 3.1.

In data set [1], `COCC(COC)n1cc(Cl)nc(Nc2c(Cl)cc(OC)cc2Cl)c1=O` had a 50% inhibitory concentration (IC50) of 5 nM. This compound showed a logD in data set [2] of 3.4. In addition, the Drug metabolism with Liver microsomes [3] is listed as 0.03 pmol/min; with Liver microsomes [4], 0.17 pmol/min.

`COCCN(CCOC)c1nc(C)nc2c(-c3ccc([76Br])cc3Cl)c(C)nn12` yielded a Ki in data set [5] of 2 nM.

With `COCC(COC)n1cc(Cl)nc(Nc2c(Cl)cc(OCCF)cc2Cl)c1=O`, the IC50 in data set [1] amounted to 210 nM. The compound also registered a logD in data set [2] of 3.1. In addition, the Drug metabolism with Liver microsomes [3] is given as 0.07 pmol/min; with Liver microsomes [4], 0.12 pmol/min.

With `COC[C@@H](C1CC1)n1cc(Cl)nc(Nc2cc(C)c(OC)cc2C)c1=O`, the Drug metabolism in the data set with Liver microsomes [3] was 0.17 pmol/min; with Liver microsomes [4], 0.23 pmol/min.

For `COC[C@@H](C1CC1)n1cc(Cl)nc(Nc2cc(C)c(OCC[18F])cc2C)c1=O`, the Drug uptake result is “Active” with Spleen; “Active” in the data set with Brain [9]; “Not Active” with Brain [10]; “Active” in [11]; “Active” in the data set with Intestine; “Active” in the data set with Muscle tissue. The Drug uptake result with Lung, with Liver, with Heart, with Blood, with Brain [12] and in the data set on Kidney was “Active” in each case.

In the case of `COCC(COC)n1cc(Br)nc(Nc2c(C)cc(OC)cc2C)c1=O`, in data set [1], the IC50 stood at 7.8 nM. In [2], the pH-dependent lipophilicity (logD) came out at 2.8. In data set [13], this compound came in with an unbound share (fraction unbound) at 3 h of 0.03.

In [1], `COCC(COC)n1cc(Br)nc(Nc2c(C)cc(OCF)cc2C)c1=O` yielded a concentration for half-maximal inhibition (IC50) of 4.3 nM. In [2], this compound yielded a log distribution coefficient (logD) of 2.9. Also, the Drug metabolism is on record as 0.22 pmol/min in the data set with Liver microsomes [3] and 0.26 pmol/min with Liver microsomes [4]. The compound also yielded a fraction unbound at 3 h in data set [13] of 0.03.
